Laboratory results as given in ChEMBL document CHEMBL4017519, “Development of (4-Cyanophenyl)glycine Derivatives as Reversible Inhibitors of Lysine Specific Demethylase 1” (J Med Chem, 2017).
The source made the active and inactive calls. The calls are words filed in the database; no cut-off is given here.

Key:
[1] = target: T1, Lysine-specific histone demethylase 1A (Homo sapiens, UniProt O60341); assay: Binding affinity to LSD1 (unknown origin) by SPR analysis
[2] = target: T1, Lysine-specific histone demethylase 1A; assay: Inhibition of N-terminal truncated human LSD1 (151 to 852 residues) expressed in Escherichia coli after 30 mins using histone H3(1-21)K4(Me1) biotin peptide as substrate by TR-FRET assay
THP-1 [3] = assay: Anticlonogenic activity against human THP1 cells at 10 uM after 7 days; assay type: functional, cell-based
Liver = assay: Intrinsic clearance in mouse liver microsomes assessed per […]; assay type: ADME, microsome
[4] = Efflux ratio of apparent permeability in human Caco2 cells; assay type: ADME, cell-based; conditions: Caco-2
THP-1 [5] = assay: Induction of apoptosis in human THP1 cells at 10 uM after 4 days by Annexin V-perCP EF710/7AAD double staining based FACS analysis; assay type: functional, cell-based
Summary of the method: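 THP-1 cells in liquid culture with 10 μM compound or vehicle for 4 days, then stained with an Annexin V/7-AAD kit per manufacturer and analysed by flow cytometry. Early apoptotic = Annexin V-pos/7-AAD-neg; apoptotic = Annexin V-pos/7-AAD-pos. One-way ANOVA with Dunnett's tests.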

[6] = Half life in mouse liver microsomes; assay type: ADME, microsome
[7] = target: T1, Lysine-specific histone demethylase 1A; assay: Inhibition of LSD1 in human THP1 cells assessed as induction of CD86 expression after 48 hrs by flow cytometric analysis; assay type: cell-based
[8] = Apparent permeability across apical to basolateral side in human Caco2 cells; assay type: ADME, cell-based; conditions: Caco-2
Homo sapiens = species: Homo sapiens; assay: Selectivity ratio of IC50 for human ERG to IC50 for N-terminal truncated human LSD1 (151 to 852 residues) expressed in Escherichia coli
[9] = target: Voltage-gated inwardly rectifying potassium channel KCNH2 (Homo sapiens, UniProt Q12809); assay: Inhibition of human hERG by patch clamp method
Voltage-gated inwardly rectifying potassium channel KCNH2, sequence (Q12809 whole entry): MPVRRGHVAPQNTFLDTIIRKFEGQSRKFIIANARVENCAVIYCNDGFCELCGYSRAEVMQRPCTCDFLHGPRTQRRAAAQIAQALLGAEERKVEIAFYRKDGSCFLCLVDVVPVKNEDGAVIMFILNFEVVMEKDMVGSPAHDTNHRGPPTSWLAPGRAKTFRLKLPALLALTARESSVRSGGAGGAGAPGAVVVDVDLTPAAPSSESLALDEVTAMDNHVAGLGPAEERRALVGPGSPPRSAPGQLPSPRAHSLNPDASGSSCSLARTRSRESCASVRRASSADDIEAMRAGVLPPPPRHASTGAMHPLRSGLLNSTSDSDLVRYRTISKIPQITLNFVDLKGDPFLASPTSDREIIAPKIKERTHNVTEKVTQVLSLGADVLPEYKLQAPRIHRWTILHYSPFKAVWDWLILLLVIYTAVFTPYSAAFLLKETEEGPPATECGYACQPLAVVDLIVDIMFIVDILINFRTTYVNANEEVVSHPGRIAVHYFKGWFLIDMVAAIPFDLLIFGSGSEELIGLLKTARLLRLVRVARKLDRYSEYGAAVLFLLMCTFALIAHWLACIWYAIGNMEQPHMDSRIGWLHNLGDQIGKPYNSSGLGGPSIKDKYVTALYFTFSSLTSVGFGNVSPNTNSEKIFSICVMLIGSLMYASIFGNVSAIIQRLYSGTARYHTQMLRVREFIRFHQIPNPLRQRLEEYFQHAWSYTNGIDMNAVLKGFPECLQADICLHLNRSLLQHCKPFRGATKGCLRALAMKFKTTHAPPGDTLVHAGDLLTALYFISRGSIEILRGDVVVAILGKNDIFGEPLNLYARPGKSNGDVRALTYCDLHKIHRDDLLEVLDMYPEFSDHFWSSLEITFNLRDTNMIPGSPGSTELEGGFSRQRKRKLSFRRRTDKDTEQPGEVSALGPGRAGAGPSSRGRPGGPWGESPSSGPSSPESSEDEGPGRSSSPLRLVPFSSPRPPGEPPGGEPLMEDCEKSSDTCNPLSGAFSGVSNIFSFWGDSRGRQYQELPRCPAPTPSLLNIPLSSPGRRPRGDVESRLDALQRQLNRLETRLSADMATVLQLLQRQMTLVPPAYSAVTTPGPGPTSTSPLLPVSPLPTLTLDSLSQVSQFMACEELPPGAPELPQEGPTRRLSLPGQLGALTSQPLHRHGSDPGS

MV4-11 = assay: Anticlonogenic activity against human MV4-11 cells at 10 uM after 7 days; assay type: functional, cell-based
[10] = target: T1, Lysine-specific histone demethylase 1A; assay: Competitive binding affinity to LSD1 (unknown origin) in presence of tranylcypromine
[11] = target: T1, Lysine-specific histone demethylase 1A; assay: Inhibition of LSD1 in human THP1 cells assessed as induction of CD86 expression at 50 uM after 48 hrs by flow cytometric analysis; assay type: cell-based
Summary of the method: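 THP-1 AML cells grown in RPMI with 10% FBS and 2 mM L-glutamine, exposed to compound or DMSO vehicle at 50 μM for 48 h at 1×10^5 cells/ml. Cells were pelleted and stained with CD86-PerCP EF710 antibody in phenol red-free RPMI with 5 mM EDTA and 2% BSA for 10 min at 4 °C, then washed and analysed by flow cytometry.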

CNC1CCN(C(=O)CN(c2ccc(C#N)cc2)S(=O)(=O)c2ccc(C)cc2)CC1
Kd [1]: 2900 nM
IC50 [2]: 7500 nM

N#Cc1ccc(N(CC(=O)N2CCC(CN)CC2)Cc2ccc(F)cc2)cc1
Kd [1]: 460 nM
IC50 [2]: 1300 nM

Cc1ccc(S(=O)(=O)N(CC(=O)Nc2cccnc2)c2ccc(C#N)cc2)cc1
Kd [1]: 90000 nM
IC50 [2]: > 150000 nM

Cc1ccc(S(=O)(=O)N(CC(=O)N2CCC[C@H](N)C2)c2ccc(C#N)cc2)cc1
Kd [1]: 10300 nM
IC50 [2]: 24300 nM

COc1cc(N(CC(=O)N2CCC(N)CC2)S(=O)(=O)c2ccc3c(c2)CCN3C(C)=O)ccc1-n1nc(C)cc1C
Kd [1]: > 100000 nM
IC50 [2]: > 30000 nM

Cc1ccc(S(=O)(=O)N(CC(=O)N[C@@H]2CN3CCC2CC3)c2ccc(C#N)cc2)cc1
Kd [1]: 3500 nM
IC50 [2]: 14200 nM

Cc1ccc(S(=O)(=O)N(CC(=O)N2CCC(N)CC2)c2ccc(C#N)cc2)cc1
Kd [1]: 2600 nM
IC50 [2]: 7600 nM

COc1ccc(CN(CC(=O)N2CCC3(CC2)CNC3)c2ccc(C#N)cc2)cc1F
Kd [1]: 32 nM
Activity (THP-1 [3]): Active
CLint (Liver): < 1 µL/min
efflux ratio [4]: 58
Activity (THP-1 [5]): Active
half-life [6]: > 16.7 h
EC50 [7]: 670 nM
IC50 [2]: 83 nM
Papp A→B [8]: 0.09 ×10⁻⁶ cm/s
Ratio IC50 (Homo sapiens): 30
IC50 [9]: 20100 nM
Activity (MV4-11): Active

Cc1ccc(S(=O)(=O)N(CC(=O)N[C@H]2CN3CCC2CC3)c2ccc(C#N)cc2)cc1
Kd [1]: 3600 nM
IC50 [2]: 11900 nM

Cc1ccc(S(=O)(=O)N(CC(=O)N2CCC[C@@H](N)C2)c2ccc(C#N)cc2)cc1
Kd [1]: 4500 nM
IC50 [2]: 13900 nM

Cc1ccc(S(=O)(=O)N(CC(=O)N2CCC(N(C)C)CC2)c2ccc(C#N)cc2)cc1
Kd [1]: 2900 nM
IC50 [2]: 12600 nM

N#Cc1ccc(N(CC(=O)N2CCC(N)CC2)Cc2ccccc2)cc1
Kd [1]: 1100 nM
IC50 [2]: 4100 nM

Cc1ccc(-c2ncc(OC[C@H]3CCNC3)cc2-c2ccc(C#N)cc2)cc1
Kd [1]: 9 nM
Activity (THP-1 [3]): Active
CLint (Liver): 3.43 µL/min
Activity (THP-1 [5]): Active
half-life [6]: 6.73 h
EC50 [7]: 300 nM
Papp A→B [8]: 5.6 ×10⁻⁶ cm/s
IC50 [9]: 3200 nM
Activity (MV4-11): Active

COc1cc(NS(=O)(=O)c2ccc3c(c2)cc(C)c(=O)n3C)ccc1-n1nc(C)cc1C
IC50 [2]: 430 nM
Activity [10]: inactive
inhibition [11]: inactive

N#Cc1ccc(N(CC(=O)N2CCC(CN)CC2)Cc2ccc(Cl)cc2)cc1
Kd [1]: 290 nM
IC50 [2]: 400 nM

Cc1ccc(S(=O)(=O)N(CC(=O)N2C[C@@H]3C[C@H]2CN3)c2ccc(C#N)cc2)cc1
Kd [1]: 2400 nM
IC50 [2]: 13100 nM

Cc1ccc(S(=O)(=O)N(CC(=O)N2CC[C@H](N)C2)c2ccc(C#N)cc2)cc1
Kd [1]: 4700 nM
IC50 [2]: 22700 nM

COc1ccc(CN(CC(=O)N2CCC(N)CC2)c2ccc(C#N)cc2)cc1F
Kd [1]: 190 nM
CLint (Liver): 3.6 µL/min
half-life [6]: 6.42 h
IC50 [2]: 810 nM
Papp A→B [8]: 0.44 ×10⁻⁶ cm/s

Cn1ncc2cc(CN(CC(=O)N3CCC(N)CC3)c3ccc(C#N)cc3)ccc21
Kd [1]: 140 nM
IC50 [2]: 620 nM

Cc1ccc(CN(CC(=O)N2CCC(N)CC2)c2ccc(C#N)cc2)cc1
Kd [1]: 430 nM
IC50 [2]: 1300 nM

COc1ccc(CN(CC(=O)N2CCC(CN)CC2)c2ccc(C#N)cc2)cc1F
Kd [1]: 58 nM
CLint (Liver): 4.5 µL/min
efflux ratio [4]: 58
half-life [6]: 5.08 h
EC50 [7]: 4100 nM
IC50 [2]: 210 nM
Papp A→B [8]: 0.26 ×10⁻⁶ cm/s
IC50 [9]: 12400 nM

CC(=O)Nc1ccc(S(=O)(=O)Nc2ccc(C#N)cc2)cc1
Kd [1]: 9500 nM

COc1cc(NS(=O)(=O)c2ccccc2)ccc1-n1nc(C)cc1C
IC50 [2]: 40000 nM

Cn1cc2cc(N(CC(=O)N3CCC[C@@H](N)C3)S(=O)(=O)c3ccc(C#N)cc3)ccc2n1
Kd [1]: 9600 nM
IC50 [2]: 30000 nM

N#Cc1ccc(N(CC(=O)N2CCC(CN)CC2)Cc2ccc(C(N)=O)cc2)cc1
Kd [1]: 490 nM
IC50 [2]: 830 nM

COc1ccc(CN(CC(=O)N2CCC(F)(CN)CC2)c2ccc(C#N)cc2)cc1F
Kd [1]: 230 nM
IC50 [2]: 990 nM

Cc1ccc(S(=O)(=O)N(CC(=O)N2CC[C@@H](N)C2)c2ccc(C#N)cc2)cc1
Kd [1]: 3200 nM
IC50 [2]: 16400 nM

COc1cc(NS(=O)(=O)c2ccc3c(c2)CCN3C(C)=O)ccc1-n1nc(C)cc1C
Kd [1]: > 100000 nM
IC50 [2]: 1600 nM

N#Cc1ccc(N(CC(=O)N2CCC(CN)CC2)Cc2cccc(C(N)=O)c2)cc1
Kd [1]: 420 nM
IC50 [2]: 1000 nM

CC(=O)N1CCc2cc(S(=O)(=O)N(CC(=O)N3CCC[C@@H](N)C3)c3ccc(C#N)cc3)ccc21
Kd [1]: 2400 nM
IC50 [2]: 5200 nM

Cc1ccc(S(=O)(=O)N(CC(=O)NC2CCNCC2)c2ccc(C#N)cc2)cc1
Kd [1]: 6500 nM
IC50 [2]: 15600 nM

Cc1ccc(S(=O)(=O)N(CC(=O)N2CCC(C)(N)CC2)c2ccc(C#N)cc2)cc1
Kd [1]: 2500 nM
IC50 [2]: 5200 nM

CC(=O)N1CCc2cc(S(=O)(=O)N(CC(=O)N3CCC(N)CC3)c3ccc(C#N)cc3)ccc21
Kd [1]: 1800 nM
IC50 [2]: 4400 nM

Cc1ccc(CN(CC(=O)N2CCC(CN)CC2)c2ccc(C#N)cc2)cc1
Kd [1]: 110 nM
IC50 [2]: 290 nM

N#Cc1ccc(N(CC(=O)N2CCC(N)CC2)Cc2ccc(C#N)c(F)c2)cc1
Kd [1]: 1900 nM
IC50 [2]: 5500 nM
